Assay outcomes from PubChem BioAssay.
GSTO1 inh = counter-screen for RBBP9 inhibitors: inhibitors of human GSTO1 | P78417 | recombinant GSTO1, activity-based probe fluorescence polarization | inhibition, % at 5.96 µM | 300,000 compounds, 1.1% hits | AID 1974;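 active = inhibition above the campaign mean inhibition plus 3 SD, cut at about 35% in these data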
PAD4 FP inh = PAD4 (human) enzyme inhibition; Q9UM07; recombinant PAD4, RCA probe fluorescence polarization; inhibition, % at 6.36 µM; 330,000 compounds, 0.41% hits; AID 485272;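 active = percent inhibition above a cutoff equal to the mean of all tested compounds plus 3 SD, cut at about 15% in these data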
CTSL1 counter = blocks F. hepatica cathepsin L1 in PFM18AAP counter-screen | inhibition, % at 5.96 µM | AID 1906 | 300,000 compounds, 0.49% hits | recombinant F. hepatica cathepsin L1, Z-Leu-Arg-MCA fluorescence;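 active = inhibition above the mean of all tested compounds plus 3 SD, set per screening campaign, cut at about 17% in these data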
PRMT1 inh = inhibitors of human PRMT1; Q99873; recombinant PRMT1, activity-based probe fluorescence polarization; inhibition, % at 2.79 µM; 370,000 compounds, 1.3% hits;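 active = inhibition above about 21% made by adding two undisclosed values, limit read from the data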
Target sequence (Q99873 whole entry, looked up): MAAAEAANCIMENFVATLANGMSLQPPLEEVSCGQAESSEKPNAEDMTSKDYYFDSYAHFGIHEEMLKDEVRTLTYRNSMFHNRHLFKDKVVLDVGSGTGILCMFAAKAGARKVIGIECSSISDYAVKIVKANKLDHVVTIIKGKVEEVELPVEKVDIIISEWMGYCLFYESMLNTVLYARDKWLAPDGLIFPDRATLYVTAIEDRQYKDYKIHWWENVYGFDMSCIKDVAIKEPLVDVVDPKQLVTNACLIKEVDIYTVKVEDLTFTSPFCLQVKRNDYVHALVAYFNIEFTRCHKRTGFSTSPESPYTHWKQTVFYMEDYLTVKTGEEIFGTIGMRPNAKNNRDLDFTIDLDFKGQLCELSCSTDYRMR
TDP2 inh = TDP2 (human) inhibition, absorbance primary screen; O95551; AID 720702; recombinant TDP2, T5PNP hydrolysis, p-nitrophenol absorbance 415 nm; inhibition, % at 12.8 µM; 370,000 compounds, 0.34% hits;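 active = inhibition above the mean of all tested compounds plus 3 SD, set per campaign, cut at about 25% in these data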
Target sequence (O95551 whole entry, looked up): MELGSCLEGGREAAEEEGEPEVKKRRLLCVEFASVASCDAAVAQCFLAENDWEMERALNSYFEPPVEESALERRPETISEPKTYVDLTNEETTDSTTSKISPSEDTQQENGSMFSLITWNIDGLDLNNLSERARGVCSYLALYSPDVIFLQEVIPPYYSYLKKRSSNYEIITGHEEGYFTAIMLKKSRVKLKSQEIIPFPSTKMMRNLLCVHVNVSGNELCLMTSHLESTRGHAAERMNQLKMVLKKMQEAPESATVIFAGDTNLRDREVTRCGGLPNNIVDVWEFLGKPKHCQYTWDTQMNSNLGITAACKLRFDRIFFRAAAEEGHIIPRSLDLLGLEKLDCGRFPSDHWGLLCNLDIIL
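System – recombinant human TDP2 · Quantity – TDP2 enzyme at 120 nM final · Doses – single concentration, 12.8 µM nominal, with 1% DMSO · Incubation – 2 h at 37 °C · Measured by – epi absorbance of p-nitrophenol freed from T5PNP by hydrolysis · Read-out – % inhibition relative to enzyme-containing and enzyme-free wells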
Each line names hits and unclear results; the compound was inactive in the other large screens. Hits are enriched below; roughly 2.5% of the tested compounds scored in any of these assays.

CCCCCCCC/C=C\CCCCCCCC(=O)O	none
CC(C)(C)c1ccc(NC(=O)CCNC(=O)c2ccco2)cc1	none
CCn1cc(C(=O)NCc2ccc(C)o2)c2cc(OC)c(OC)cc2c1=O	none
COc1cccc(NC=C2C(=O)OC3(CCCCC3)OC2=O)c1	CTSL1 counter 19
CC(C)C[C@H]1COc2cc(Br)ccc2S(=O)(=O)N1Cc1cn(Cc2ccc(F)cc2)nn1	none (no result: GSTO1 inh, PAD4 FP inh, CTSL1 counter)
O=C(NCCN1CCOCC1)c1cc(-c2ccccc2)nc2ccccc12	none (no result: GSTO1 inh, PAD4 FP inh, CTSL1 counter)
Cc1cccc(-n2cnc3c(c2=O)c2nc4ccccc4nc2n3Cc2ccco2)c1	PRMT1 inh 21
C=CCN1C(=O)N/C(=C/c2ccc(N3CCOCC3)o2)C1=O	none
CCOCC(=O)Nc1nnc(Cc2ccc(OC)c(OC)c2)s1	none
COc1ccc2oc(=N)c(C(=O)Nc3ccccc3Cl)cc2c1	CTSL1 counter 20
CC(/C=C/c1ccc(N(C)C)cc1)=N\N=C(/N)SC1CC(=O)N(c2ccc(C(=O)O)cc2)C1=O (stereo unspecified)	CTSL1 counter 22
NC(=O)COC(=O)C1c2ccccc2Oc2ccccc21	none
Cc1ccc(N2C(=O)CC(NCC3CCCO3)C2=O)cc1 (stereo unspecified)	PRMT1 inh 45
Cc1ccccc1/C=C1\SC(=S)N(/N=C/c2cc([N+](=O)[O-])ccc2O)C1=O	GSTO1 inh 35
Cc1cccc(CS(=O)(=O)c2nnc([C@H](Cc3ccccc3)NC(=O)OC(C)(C)C)o2)c1	CTSL1 counter 31 (no result: PRMT1 inh, TDP2 inh)
O=C(N/N=C\c1ccc([N+](=O)[O-])s1)c1cncc(Br)c1	GSTO1 inh 43
COc1ccc(/C=C(/NC(=O)c2ccccc2)C(=O)N2CCOCC2)cc1OC	CTSL1 counter 19
O=C(O)c1[nH]c2ccccc2c1C(c1cc(Br)ccc1O)c1c(C(=O)O)[nH]c2ccccc12	GSTO1 inh 59
Cc1nnsc1C(=O)NC1CCCc2c1cnn2-c1ccc(C(C)(C)C)cc1 (stereo unspecified)	GSTO1 inh 35
COc1cc(OCc2ccccc2)c2c(CCC(=O)O)cc(=O)oc2c1	none (no result: GSTO1 inh, PAD4 FP inh, CTSL1 counter)
CCOc1cc(C2CC(=O)N3CN(C4CCCCC4)CSC3=C2C#N)ccc1O (stereo unspecified)	CTSL1 counter 80, PRMT1 inh 32
Cn1nc(C(=O)OCc2ccc(F)cc2)c2ccccc2c1=O	none
Nc1ccccc1Sc1nc2ccccc2[nH]1	PRMT1 inh 52
O=C1C=C(O)c2c(O)cc(O)c(O)c2C1=O	GSTO1 inh 73, PRMT1 inh 47
CCc1ccc(S(=O)(=O)/N=C2\C=C(NS(=O)(=O)c3ccccc3)C(=O)c3ccccc32)cc1	none (no result: GSTO1 inh, PAD4 FP inh, CTSL1 counter)
Cc1nc2c(-c3ccc(F)cc3)cnn2c(N)c1-c1ccccc1	CTSL1 counter 19
COC(=O)C1CN(CCO)CCS(=O)(=O)N1Cc1cccc(Cl)c1 (stereo unspecified)	none (no result: GSTO1 inh, PAD4 FP inh, CTSL1 counter)
Cc1ccc(C2CCC3(CCC(=O)N3CCO)CC2)cc1 (stereo unspecified)	none (no result: GSTO1 inh, PAD4 FP inh, CTSL1 counter)
CC(C)C[C@H](N)c1nnc(S(=O)(=O)Cc2ccc(F)cc2)o1	CTSL1 counter 54 (no result: PRMT1 inh, TDP2 inh)
CC(=O)Nc1ccc(/C=C2\Sc3ccccc3C2=O)cc1	none
O=C(Nc1cccc(N=Cc2cc(Cl)cc(Br)c2O)c1)c1ccco1	CTSL1 counter 18
Nc1c(Cl)c(Cl)nc(C(=O)OCC(=O)N2CCCC2=O)c1Cl	none
COC(CNC(=O)c1ccc2c(c1)ncn2-c1ccc(F)c(F)c1)OC	CTSL1 counter 18
NC(=O)c1c(N)[nH]c(C(=O)c2ccccc2)c1-c1ccccc1C(F)(F)F	none (no result: GSTO1 inh, PAD4 FP inh, CTSL1 counter)
CN(C)C1=NCC(CSC(=N)N)S1 (stereo unspecified)	PRMT1 inh 25
CCCC(=O)N1CCC[C@]2(CC[C@@H](CCC(C)=O)O2)C1	none (no result: GSTO1 inh, PAD4 FP inh, CTSL1 counter)
CC(C)(C)c1ccc(C(=O)NCc2nnc(SCC(=O)NC3CCCCC3)o2)cc1	PRMT1 inh 21
COc1cccc(C2=CC(=O)C[C@H](c3ccc(Cl)cc3)C2)c1	none (no result: GSTO1 inh, CTSL1 counter)
N=C1/C(=C\c2coc3ccc(O)cc3c2=O)C(=O)N=C2SC=CN12	GSTO1 inh 57, PRMT1 inh 31
O=C1CSC(=Nc2ccc(O)cc2)N1c1ccc(O)cc1	none
CC(C)(C)OC(=O)NCc1cc2c(cc1/C=C/S(=O)(=O)NCc1ccc(F)cc1)OCO2	none (no result: GSTO1 inh, PAD4 FP inh, CTSL1 counter)
CCOc1ccc(C2C3=C(CC(C)(C)CC3=O)N(CC(=O)O)C3=C2C(=O)CC(C)(C)C3)cc1OCC	none
Cc1ccc(C(=O)C2=C(O)C(=O)N(Cc3ccco3)C2c2cccc(Br)c2)o1 (stereo unspecified)	CTSL1 counter 18
CCNC(=O)Nc1ccc2c(c1)C(=O)N(C)[C@H]1CC[C@H](CC(=O)N[C@H](C)c3ccccc3)O[C@@H]1CO2	none (no result: GSTO1 inh, PAD4 FP inh, CTSL1 counter)
COc1ccc(NC(=O)CSc2nc(O)cc(=O)[nH]2)c(OC)c1	none
CCC1Oc2ccccc2N(CC(=O)NCc2cccs2)C1=O (stereo unspecified)	GSTO1 inh 37
COC(=O)CSc1nc(SC)nc2c1sc1nc(-c3ccco3)c3c(c12)CC(C)(C)OC3	none (no result: GSTO1 inh, PAD4 FP inh, CTSL1 counter)
O=C(C=Cc1ccco1)c1ccc([N+](=O)[O-])cc1	PRMT1 inh 23 (no result: GSTO1 inh, PAD4 FP inh, CTSL1 counter)
COc1ccc(CN2C(=O)c3ccnn3CC2(C)c2nnnn2-c2c(C)cccc2C)cc1 (stereo unspecified)	none (no result: GSTO1 inh, PAD4 FP inh, CTSL1 counter)
Cn1c(=O)oc2cc(S(=O)(=O)NC3CCN(Cc4ccccc4)CC3)ccc21	GSTO1 inh 37
COCCOC(=O)c1c(C)n(C)c2ccc(OC(=O)N3CCOCC3)cc12	none
CC(COc1cccc(C#N)c1)CN1CCC(C(O)(c2ccccc2)c2ccccc2)CC1 (stereo unspecified)	none (no result: GSTO1 inh, PAD4 FP inh, CTSL1 counter)
CCc1nc2sc3c(c2c(=O)n1NC(=O)CCl)CCCC3	GSTO1 inh 58
O=C(NCCSc1ccccc1)c1ccccc1	none
COC(=O)C1=C(C)N(Cc2cccc(C(F)(F)F)c2)C(=NCc2ccc(OC)cc2)NC1c1cccc(F)c1 (stereo unspecified)	none (no result: GSTO1 inh, PAD4 FP inh, CTSL1 counter)
COc1ccc(OC)c(N/C(C)=C/C(=O)c2ccccc2)c1	none
O=c1[nH]cn[nH]1	CTSL1 counter 19
CCOC(=O)c1c(-c2ccc(C)o2)csc1NC(=O)COC(=O)c1ccc(NC(N)=O)cc1	CTSL1 counter 19
COc1ccc(NCc2nnc(SCC(=O)Nc3ccccc3OC)o2)cc1	PRMT1 inh 22
S=c1[nH]nc2ccc3ccccc3n12	none (no result: GSTO1 inh, PAD4 FP inh, CTSL1 counter)
COc1cc(C=NN2CCN(C(c3ccccc3)c3ccccc3)CC2)cc(OC)c1OC(C)=O	none (no result: GSTO1 inh, PAD4 FP inh, CTSL1 counter)
Cc1cc(-n2c(C)cc(C(=O)CSc3nc(N)cc(=O)[nH]3)c2C)no1	none
CC(=O)N1CCc2c(sc(NC(=O)c3cccc(N4C(=O)CCC4=O)c3)c2C(N)=O)C1	CTSL1 counter 25
